# Assay results as given in ChEMBL document CHEMBL1127562, “N-substituted spirosuccinimide, spiropyridazine, spiroazetidine, and acetic acid aldose reductase inhibitors derived from isoquinoline-1,3-diones. 2” (J Med Chem, 1994).
# The source made the active and inactive calls. No cut-off for these calls is given here.
# Key:
# Rattus norvegicus [1] = experiment: Tested for in vivo inhibition of galactitol accumulation in the lens of galactose-fed rats at the dose of 24.8 (mg/kg/day); NS=Not significant; assay type: functional, organism-based; conditions: Lens of camera-type eye
# [2] = molecular target: Aldo-keto reductase family 1 member B1 (Bos taurus) (UniProt P16116); experiment: Inhibition of aldose reductase activity in partially purified bovine lens preparation at 10e-5 M
# Summary of the method: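 Partially purified bovine lens aldose reductase. Reduction of DL-glyceraldehyde substrate followed spectrophotometrically. Activity expressed as average inhibition at the tested concentrations, 1×10^-5, 1×10^-6, 1×10^-7 and 4×10^-6 M as printed; IC50 in M where given.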
# Rattus norvegicus [3] = experiment: Tested for in vivo inhibition of galactitol accumulation in the sciatic nerve of galactose-fed rats at the dose of 24.8 (mg/kg/day); NS=Not significant; assay type: functional, organism-based
# Summary of the method: (§1)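 Rats were given a 20% galactose diet for 4 days, with the test compound administered in the diet. Sciatic nerve galactitol accumulation was measured, and activity is given as % inhibition at the stated daily dose (mg/kg/day). Values are mean ± SEM, n = 6 animals; p < 0.01 unless indicated. NS means no significant inhibition of polyol accumulation.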
# Rattus norvegicus [4] = experiment: Tested for in vivo inhibition of galactitol accumulation in the lens of galactose-fed rats at the dose of 54 (mg/kg/day); NS=Not significant; assay type: functional, organism-based; conditions: Lens of camera-type eye
# Rattus norvegicus [5] = experiment: tTested for in vivo inhibition of galactitol accumulation in the sciatic nerve of galactose-fed rats at the dose of 54 (mg/kg/day); NS=Not significant; assay type: functional, organism-based
# Summary of the method: (§2)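 Rats fed a 20% galactose diet for 4 days, with test compound given in the diet at the stated daily dose (mg/kg/day). Read-out is inhibition of galactitol (polyol) accumulation in sciatic nerve. Values are % inhibition, mean ± SEM of six animals; p < 0.01 unless marked (some p < 0.05). NS = no significant inhibition of polyol accumulation. Tolrestat was the reference standard.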
# Rattus norvegicus [6] = experiment: Tested for in vivo inhibition of galactitol accumulation in the lens of galactose-fed rats at the dose of 4.7 (mg/kg/day); NS=Not significant; assay type: functional, organism-based; conditions: Lens of camera-type eye
# Rattus norvegicus [7] = experiment: Tested for in vivo inhibition of galactitol accumulation in the sciatic nerve of galactose-fed rats at the dose of 4.7 (mg/kg/day); assay type: functional; summary of the method: as §1
# Rattus norvegicus [8] = experiment: Tested for in vivo inhibition of galactitol accumulation in the sciatic nerve of galactose-fed rats at the dose of 48 (mg/kg/day); assay type: functional; summary of the method: as §2
# Rattus norvegicus [9] = experiment: Tested for in vivo inhibition of galactitol accumulation in the lens of galactose-fed rats at the dose of 48 (mg/kg/day); assay type: functional, Lens of camera-type eye
# Rattus norvegicus [10] = experiment: Tested for in vivo inhibition of galactitol accumulation in the sciatic nerve of galactose-fed rats at the dose of 26.8 (mg/kg/day); assay type: functional; summary of the method: as §1
# Rattus norvegicus [11] = experiment: Tested for in vivo inhibition of galactitol accumulation in the lens of galactose-fed rats at the dose of 26.8 (mg/kg/day); NS=Not significant; assay type: functional, organism-based; conditions: Lens of camera-type eye
# Rattus norvegicus [12] = experiment: Tested for in vivo inhibition of galactitol accumulation in the lens of galactose-fed rats at the dose of 85 (mg/kg/day); assay type: functional, Lens of camera-type eye
# Summary of the method: (§3)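 Galactosemic rats were fed 20% galactose for 4 days, with the compound mixed into the diet. […] galactitol accumulation was measured, and activity is given as % inhibition at the stated daily dose (mg/kg/day). Values are mean ± SEM of six animals; p < 0.01 unless indicated. NS means no significant inhibition of polyol accumulation.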
# Rattus norvegicus [13] = experiment: Tested for in vivo inhibition of galactitol accumulation in the sciatic nerve of galactose-fed rats at the dose of 85 (mg/kg/day); assay type: functional; summary of the method: as §2
# Rattus norvegicus [14] = experiment: Tested for in vivo inhibition of galactitol accumulation in the sciatic nerve of galactose-fed rats at the dose of 55.4 (mg/kg/day); NS=Not significant; assay type: functional, organism-based; summary of the method: as §2
# Rattus norvegicus [15] = experiment: Tested for in vivo inhibition of galactitol accumulation in the lens of galactose-fed rats at the dose of 55.4 (mg/kg/day); NS=Not significant; assay type: functional, organism-based; conditions: Lens of camera-type eye; summary of the method: as §3
# Rattus norvegicus [16] = experiment: Tested for in vivo inhibition of galactitol accumulation in the lens of galactose-fed rats at the dose of 24 (mg/kg/day); NS=Not significant; assay type: functional, organism-based; conditions: Lens of camera-type eye
# Rattus norvegicus [17] = experiment: Tested for in vivo inhibition of galactitol accumulation in the sciatic nerve of galactose-fed rats at the dose of 24 (mg/kg/day); NS=Not significant; assay type: functional, organism-based; summary of the method: as §1
# [18] = molecular target: Aldo-keto reductase family 1 member B1 (Bos taurus) (UniProt P16116); experiment: Inhibition of aldose reductase activity in partially purified bovine lens preparation at 4*10 e-8 M
# Rattus norvegicus [19] = experiment: Tested for in vivo inhibition of galactitol accumulation in the sciatic nerve of galactose-fed rats at the dose of 24; NS=Not significant; assay type: functional, organism-based; summary of the method: as §1
# Rattus norvegicus [20] = experiment: Tested for in vivo inhibition of galactitol accumulation in the sciatic nerve of galactose-fed rats at the dose of 10.0 (mg/kg/day); NS=Not significant; assay type: functional, organism-based; summary of the method: as §1
# Rattus norvegicus [21] = experiment: Tested for in vivo inhibition of galactitol accumulation in the sciatic nerve of galactose-fed rats at the dose of 24.1 (mg/kg/day); NS=Not significant; assay type: functional, organism-based; summary of the method: as §1
# Rattus norvegicus [22] = experiment: Tested for in vivo inhibition of galactitol accumulation in the lens of galactose-fed rats at the dose of 24.1 (mg/kg/day); NS=Not significant; assay type: functional, organism-based; conditions: Lens of camera-type eye
# Rattus norvegicus [23] = experiment: Tested for in vivo inhibition of galactitol accumulation in the sciatic nerve of galactose-fed rats at the dose of 9.9 (mg/kg/day); NS=Not significant; assay type: functional, organism-based; summary of the method: as §2
# [24] = molecular target: Aldo-keto reductase family 1 member B1 (Bos taurus) (UniProt P16116); experiment: Compound was tested in vitro for inhibition of aldose reductase activity in partially purified bovine lens preparation at 10 e-8 M
# Rattus norvegicus [25] = experiment: Tested for in vivo inhibition of galactitol accumulation in the sciatic nerve of galactose-fed rats.4.9 (mg/kg/day); NS=Not significant; assay type: functional, organism-based; summary of the method: as §2
# Rattus norvegicus [26] = experiment: Tested for in vivo inhibition of galactitol accumulation in the lens of galactose-fed rats at the dose of 4.9 (mg/kg/day); NS=Not significant; assay type: functional, organism-based; conditions: Lens of camera-type eye
# Rattus norvegicus [27] = experiment: Tested for in vivo inhibition of galactitol accumulation in the sciatic nerve of galactose-fed rats at the dose of 10.8 (mg/kg/day); assay type: functional; summary of the method: as §1
# Rattus norvegicus [28] = experiment: Tested for in vivo inhibition of galactitol accumulation in the lens of galactose-fed rats at the dose of 0.9 (mg/kg/day); NS=Not significant; assay type: functional, organism-based; conditions: Lens of camera-type eye
# Rattus norvegicus [29] = experiment: Tested for in vivo inhibition of galactitol accumulation in the lens of galactose-fed rats at the dose of 10.8 (mg/kg/day); assay type: functional, Lens of camera-type eye
smiles,measurement,setting,value
CCNC(=O)CC1C(=O)N(Cc2ccc(Br)cc2F)C(=O)c2ccccc21 (stereo not drawn),inhibition,Rattus norvegicus [1],inactive
same,inhibition,[2],inactive
same,inhibition,Rattus norvegicus [3],inactive
O=C1CC2(N1)C(=O)N(Cc1ccc(Br)cc1F)C(=O)c1ccc(F)cc12 (stereo not drawn),inhibition,Rattus norvegicus [4],inactive
same,inhibition,Rattus norvegicus [5],inactive
O=C1c2ccccc2C2(CC(=O)N(N=C3CCCC3)C2=O)C(=O)N1Cc1ccc(Br)cc1F (stereo not drawn),inhibition,[2],inactive
same,inhibition,Rattus norvegicus [6],inactive
same,Inhibition,Rattus norvegicus [7],86%
same,Inhibition,Rattus norvegicus [8],82%
same,Inhibition,Rattus norvegicus [9],76%
COC(=O)NC(=O)CC1C(=O)N(C)C(=O)c2ccccc21 (stereo not drawn),Inhibition,Rattus norvegicus [10],21%
same,inhibition,Rattus norvegicus [11],inactive
same,inhibition,[2],61%
same,Inhibition,Rattus norvegicus [12],37%
same,Inhibition,Rattus norvegicus [13],59%
O=C1c2ccccc2C2(CC(=O)N(NS(=O)(=O)C(F)(F)F)C2=O)C(=O)N1Cc1ccc(Br)cc1F (stereo not drawn),inhibition,Rattus norvegicus [14],inactive
same,inhibition,[2],inactive
same,inhibition,Rattus norvegicus [15],inactive
O=C(O)CC1C(=O)N(Cc2nc3cc(C(F)(F)F)ccc3s2)C(=O)c2ccc(F)cc21 (stereo not drawn),inhibition,Rattus norvegicus [16],inactive
same,inhibition,Rattus norvegicus [17],inactive
same,inhibition,[18],62%
O=C(O)CC1C(=O)N(Cc2nc3cc(C(F)(F)F)ccc3s2)C(=O)c2ccccc21 (stereo not drawn),inhibition,Rattus norvegicus [16],inactive
same,inhibition,Rattus norvegicus [19],inactive
same,inhibition,[18],65%
O=C1CC2(C(=O)N1CC(F)(F)F)C(=O)N(Cc1ccc(Br)cc1F)C(=O)c1ccccc12 (stereo not drawn),inhibition,Rattus norvegicus [20],inactive
same,inhibition,[2],inactive
CONC(=O)CC1C(=O)N(Cc2ccc(Br)cc2F)C(=O)c2ccccc21 (stereo not drawn),inhibition,Rattus norvegicus [21],inactive
same,inhibition,[2],45%
same,inhibition,Rattus norvegicus [22],inactive
CON1C(=O)CC2(C(=O)N(Cc3ccc(Br)cc3F)C(=O)c3ccccc32)C1=O (stereo not drawn),inhibition,Rattus norvegicus [23],inactive
same,inhibition,[2],inactive
CN1C(=O)c2ccc(Cl)cc2C(CC(=O)O)C1=O (stereo not drawn),inhibition,[24],35%
same,inhibition,Rattus norvegicus [25],inactive
same,inhibition,Rattus norvegicus [26],inactive
CC(C)=NN1C(=O)CC2(C(=O)N(Cc3ccc(Br)cc3F)C(=O)c3ccccc32)C1=O (stereo not drawn),Inhibition,Rattus norvegicus [27],82%
same,inhibition,[2],inactive
same,inhibition,Rattus norvegicus [28],inactive
same,Inhibition,Rattus norvegicus [29],30%
